Bioassay records from PubChem.
Platelet DG rel – platelet dense granule release activity | human platelet-rich plasma, SFLLRN dense granule ATP release, luminescence | inhibition, %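 (compounds screened at 7.5 µM in platelet-rich plasma)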 | 300,000 compounds, 0.22% hits;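 active means mean replicate score, as percent of positive control, at or above 50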
SENP1 FRET inh – blocks the human SENP1 SUMO protease catalytic domain | AID 624204 | recombinant SENP1 catalytic domain, CyPet-SUMO1-YPet FRET cleavage | 360,000 compounds, 0.21% hits | inhibition, % at 10 µM;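 active means inhibition at least 30% at 10 µM, raw YFP signal under a set limit, fluorescence ratio 0.5 to 1.5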
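Assay system: hSENP1 catalytic domain, recombinant. Amount: SENP1 enzyme, 20 pM final. Schedule: 50 min reaction, RT, dark. Technique: FRET, CFP and YFP emission. Control set: no-enzyme wells low, DMSO-plus-enzyme wells high control.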
SENP7 inh – SENP7 protease inhibition | Q9BQF6 | recombinant SENP7, Z-RLRGG-aminoluciferin luminescence, 40 min | inhibition, % at 5 µM | 330,000 compounds, 1.5% hits;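 active means inhibition above about 50% at the single test dose, limit read from the data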
SENP6 block – blocks the human protease SENP6; 330,000 compounds, 1.8% hits; Recombinant SENP6 catalytic domain, aminoluciferin luminescence; inhibition, % at 10 µM;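 active means inhibition above about 50% at the single tested dose, limit read from the data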
Target sequence (Q9GZR1 628-1112 limits assumed): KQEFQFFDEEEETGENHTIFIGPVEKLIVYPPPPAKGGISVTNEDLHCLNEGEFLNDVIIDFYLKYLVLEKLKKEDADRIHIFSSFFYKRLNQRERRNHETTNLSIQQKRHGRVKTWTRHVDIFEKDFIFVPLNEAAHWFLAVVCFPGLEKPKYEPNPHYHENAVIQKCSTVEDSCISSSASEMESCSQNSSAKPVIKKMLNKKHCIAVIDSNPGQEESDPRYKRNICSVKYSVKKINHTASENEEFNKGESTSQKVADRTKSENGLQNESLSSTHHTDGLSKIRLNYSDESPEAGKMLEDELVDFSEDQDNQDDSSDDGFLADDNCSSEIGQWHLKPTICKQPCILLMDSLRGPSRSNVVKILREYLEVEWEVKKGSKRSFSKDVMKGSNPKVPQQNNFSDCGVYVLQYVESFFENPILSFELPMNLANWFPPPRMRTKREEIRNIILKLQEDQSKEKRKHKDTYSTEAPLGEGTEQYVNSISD
SENP8 block-1 – SENP8 protease inhibition; inhibition, % at 10 µM; AID 2540; Q96LD8; 330,000 compounds, 1.2% hits; purified SENP8, Z-RLRGG-aminoluciferin cleavage, luminescence; in the data active means inhibition above about 50%
Target sequence (Q96LD8 whole entry, looked up): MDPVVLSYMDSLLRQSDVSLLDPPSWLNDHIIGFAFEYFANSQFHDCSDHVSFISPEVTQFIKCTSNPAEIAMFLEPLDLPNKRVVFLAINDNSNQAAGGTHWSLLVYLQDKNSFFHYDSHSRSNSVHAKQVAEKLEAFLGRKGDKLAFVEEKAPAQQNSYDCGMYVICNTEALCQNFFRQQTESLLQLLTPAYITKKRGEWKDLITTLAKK
SENP8 block-2 – SENP8 (human) protease inhibition | Q96LD8 | recombinant SENP8, Nedd8 substrate fluorescence | inhibition, % at 20 µM | 360,000 compounds, 0.64% hits; in the data active means inhibition mostly above about 40%, no sharp cut-off; inactive means mostly below about 27%
A number is an active result. Most compounds without a hit are left out; they make up all but 2.6% or so of the library.

Results for COc1ccc(/C=N/Nc2nc3ccccc3s2)cc1O ?
Platelet DG rel: 54; SENP1 FRET inh: inactive; SENP8 block-2: inactive

What do the screens show for `COc1ccc(C=NNc2ccc(S(=O)(=O)Nc3ccccc3C(=O)O)cc2[N+](=O)[O-])c(OC)c1`?
SENP1 FRET inh: inactive; SENP7 inh: inactive; SENP6 block: inactive; SENP8 block-1: inactive; SENP8 block-2: 44

How did O=C(NCc1ccco1)c1cccc(-c2cncc3nccn23)c1 do in these assays?
SENP1 FRET inh: inactive; SENP8 block-2: inactive

Results for CCn1cc(/C=C/C(=O)Nc2ccc(C)cc2Br)cn1 ?
Platelet DG rel: inactive; SENP1 FRET inh: inactive; SENP7 inh: inactive; SENP6 block: inactive; SENP8 block-1: inactive; SENP8 block-2: inactive

How did Cc1ccc(-c2nc3ccccc3n2C(C(=O)NC(C)(C)C)C2CC2)cc1 (stereo not drawn) do in these assays?
SENP1 FRET inh: inactive; SENP8 block-2: inactive

What do the screens show for `Cc1nc(NC(=O)c2ccccc2)sc1-c1csc(Nc2cccc(Cl)c2)n1`?
Platelet DG rel: inactive; SENP7 inh: inactive; SENP6 block: inactive; SENP8 block-1: inactive

What do the screens show for `CC(=O)c1ccc(-c2nc3c4ccccc4ccn3c2C(C)=O)o1`?
Platelet DG rel: 51.0; SENP1 FRET inh: inactive; SENP7 inh: inactive; SENP6 block: inactive; SENP8 block-1: inactive; SENP8 block-2: inactive

Results for COc1cc2c(cc1OC)-c1cc(Nc3ccc(N(C)C)cc3)nc(=O)n1CC2 ?
Platelet DG rel: 76; SENP1 FRET inh: inactive; SENP7 inh: inactive; SENP6 block: inactive; SENP8 block-1: inactive; SENP8 block-2: inactive

Results for Cc1ccc(-c2c(C#N)c(N)n(-c3ccccc3)c(=O)c2C#N)cc1 ?
Platelet DG rel: 54; SENP1 FRET inh: inactive; SENP7 inh: inactive; SENP6 block: inactive; SENP8 block-1: inactive; SENP8 block-2: inactive

What do the screens show for `O=C(NCCS(=O)(=O)NCc1ccccn1)c1ccccc1`?
Platelet DG rel: inactive; SENP1 FRET inh: inactive; SENP7 inh: inactive; SENP6 block: inactive; SENP8 block-1: inactive; SENP8 block-2: inactive

Results for CNc1nc2c3ccccc3n(C(C)=O)c2s1 ?
Platelet DG rel: 50.0; SENP1 FRET inh: inactive; SENP7 inh: inactive; SENP6 block: inactive; SENP8 block-1: inactive; SENP8 block-2: inactive

How did COc1cc(/C=C2/C(=O)N(c3ccc(Br)cc3)N=C2C)cc(OC)c1OC do in these assays?
Platelet DG rel: inactive; SENP1 FRET inh: inactive; SENP7 inh: inactive; SENP6 block: inactive; SENP8 block-1: inactive; SENP8 block-2: 49

What do the screens show for `COc1cccc(C=NN2CCCCCC2)c1OC`?
SENP1 FRET inh: inactive; SENP8 block-2: inactive

How did Cc1cc(C)n(-c2ccc(C(=O)Nc3nc4ccccc4s3)cc2)n1 do in these assays?
Platelet DG rel: inactive; SENP1 FRET inh: inactive; SENP7 inh: inactive; SENP6 block: inactive; SENP8 block-1: inactive; SENP8 block-2: inactive

Results for CCN1CCSc2ccc(C(=O)NCc3ccccc3F)cc21 ?
Platelet DG rel: inactive; SENP1 FRET inh: inactive; SENP7 inh: inactive; SENP6 block: inactive; SENP8 block-1: inactive; SENP8 block-2: inactive

Results for CCN(CC)c1ccc2c(-c3ccc(S(=O)(=O)O)cc3S(=O)(=O)[O-])c3ccc(=[N+](CC)CC)cc-3oc2c1 ?
Platelet DG rel: inactive; SENP1 FRET inh: 34; SENP7 inh: inactive; SENP6 block: inactive; SENP8 block-1: inactive; SENP8 block-2: inactive

What do the screens show for `COc1ccc(Br)cc1CNC(=O)c1ccc2c(c1)N(C)CCS2`?
Platelet DG rel: 97; SENP1 FRET inh: inactive; SENP7 inh: inactive; SENP6 block: inactive; SENP8 block-1: inactive; SENP8 block-2: inactive

Results for Cc1ccccc1NC(=O)COC(=O)CC1CCCC1 ?
SENP1 FRET inh: inactive; SENP7 inh: inactive; SENP6 block: inactive; SENP8 block-1: inactive; SENP8 block-2: inactive

What do the screens show for `COc1ccc(CC(=O)N2CCN(c3ccc(C4=NNC(=O)CC4C)cc3)CC2)cc1` (stereo not drawn)?
Platelet DG rel: 67; SENP1 FRET inh: inactive; SENP7 inh: inactive; SENP6 block: inactive; SENP8 block-1: inactive; SENP8 block-2: inactive

Results for CCOC(=O)C1Nc2ccc(C)cc2C2C=CCC12 (stereo not drawn) ?
Platelet DG rel: inactive; SENP1 FRET inh: inactive; SENP7 inh: inactive; SENP6 block: inactive; SENP8 block-1: inactive; SENP8 block-2: inactive

How did Cc1ncc([N+](=O)[O-])n1S(=O)(=O)c1cc(Br)ccc1Br do in these assays?
Platelet DG rel: inactive; SENP1 FRET inh: inactive; SENP7 inh: inactive; SENP6 block: inactive; SENP8 block-1: inactive; SENP8 block-2: inactive

Results for COc1ccc(C(=O)Nc2ccccc2C(=O)N/N=C/c2ccco2)cc1 ?
Platelet DG rel: 78.5; SENP1 FRET inh: inactive; SENP7 inh: inactive; SENP6 block: inactive; SENP8 block-1: inactive; SENP8 block-2: inactive

How did Nc1ccc2c(c1)C(=O)c1ccc(Cl)cc1-2 do in these assays?
SENP1 FRET inh: inactive; SENP8 block-2: inactive

What do the screens show for `Cc1ccc(/C=N/NC(=O)c2ccc3c(c2)OCCO3)s1`?
Platelet DG rel: inactive; SENP1 FRET inh: inactive; SENP7 inh: inactive; SENP6 block: inactive; SENP8 block-1: inactive; SENP8 block-2: inactive

How did Cc1ccc(C(=O)C2CCN(S(=O)(=O)c3ccc(C(=O)O)cc3)CC2)cc1 do in these assays?
Platelet DG rel: inactive; SENP1 FRET inh: inactive; SENP7 inh: inactive; SENP6 block: inactive; SENP8 block-1: inactive; SENP8 block-2: inactive

Results for COc1ccc(S(=O)(=O)Oc2ccc3ccccc3c2)cc1 ?
Platelet DG rel: inactive; SENP1 FRET inh: inactive; SENP7 inh: inactive; SENP6 block: inactive; SENP8 block-1: inactive; SENP8 block-2: inactive

Results for O=C(COc1ccccc1F)N/N=C1\CCCc2ccccc21 ?
Platelet DG rel: inactive; SENP1 FRET inh: inactive; SENP7 inh: inactive; SENP6 block: 56.8; SENP8 block-1: inactive; SENP8 block-2: inactive

How did COc1ccc(C(C)(O)c2nc(-c3ccc(S(C)(=O)=O)cc3)cs2)cc1 (stereo not drawn) do in these assays?
SENP1 FRET inh: inactive; SENP8 block-2: inactive

What do the screens show for `C/C(=N\Nc1nc2ccccc2[nH]1)c1ccccn1`?
Platelet DG rel: inactive; SENP1 FRET inh: inactive; SENP7 inh: inactive; SENP6 block: 59; SENP8 block-1: inactive; SENP8 block-2: inactive

Results for O=c1[nH]c(N/N=C\c2ccc(F)cc2)nc2ccccc12 ?
Platelet DG rel: inactive; SENP1 FRET inh: inactive; SENP7 inh: inactive; SENP6 block: inactive; SENP8 block-1: inactive; SENP8 block-2: inactive

Results for O=[N+]([O-])c1cnc2nc(-c3ccncc3)nn2c1O ?
Platelet DG rel: inactive; SENP1 FRET inh: inactive; SENP7 inh: 96; SENP6 block: 99; SENP8 block-1: 93; SENP8 block-2: inactive

Results for O=C(c1ccc2c(c1)OCO2)N1CCCC1 ?
Platelet DG rel: inactive; SENP1 FRET inh: inactive; SENP7 inh: inactive; SENP6 block: inactive; SENP8 block-1: inactive; SENP8 block-2: inactive

How did COc1ccc(NC(=O)Cn2nnc(C(=O)NCc3ccc4c(c3)OCO4)c2N)c(OC)c1 do in these assays?
Platelet DG rel: inactive; SENP1 FRET inh: inactive; SENP7 inh: inactive; SENP6 block: inactive; SENP8 block-1: inactive; SENP8 block-2: inactive
